The target of data set [1] is T1, ATP-dependent Clp protease proteolytic subunit (Staphylococcus aureus (strain NCTC 8325)) (UniProt Q2G036).
T1 sequence (whole entry): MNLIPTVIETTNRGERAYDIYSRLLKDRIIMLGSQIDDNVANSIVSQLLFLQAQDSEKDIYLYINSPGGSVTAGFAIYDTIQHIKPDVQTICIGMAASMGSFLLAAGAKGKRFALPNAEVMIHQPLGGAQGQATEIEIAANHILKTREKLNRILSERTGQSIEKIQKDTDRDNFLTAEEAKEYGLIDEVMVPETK
Kind of data set: Binding affinity to N-terminal His6-sumo-tagged full length Staphylococcus aureus ClpP expressed in Escherichia coli […] assessed as change in melting temperature at 100 uM by differential scanning calorimetry analysis. The gist of the method:
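DSC: SaClpP at 0.5 mg/mL (25 μM) incubated at RT with 100 μM inhibitor in assay buffer. Scanned at 1 °C/min over 30–90 °C, with a buffer-buffer scan subtracted. Tm taken as the thermogram peak maximum. Run once, single sample.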
For orientation: DSC measures the heat that a sample takes up or gives off during a temperature scan.

Data set [2] concerns the target T1, ATP-dependent Clp protease proteolytic subunit (Staphylococcus aureus (strain NCTC 8325)). Nature of the data set: Inhibition of N-terminal His6-sumo-tagged full length Staphylococcus aureus ClpP expressed in Escherichia coli […] at 20-fold molar excess pre-incubated for 10 mins before Suc-LY-AMC addition and measured after 1 hr followed by dialysis for 72 hrs by fluorescence based assay relative to control. The essentials: (§1)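 ClpP (1 μM, 100 mM Hepes pH 7.0, 100 mM NaCl) incubated 1 h at RT with 20-fold molar excess inhibitor or DMSO. Dialyzed at 4 °C, buffer changed after 6 h and then every 24 h. Aliquots assayed for peptidase activity with Suc-LY-AMC. Thrice, single sample.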

A short description of data set [3]: Induction of hemolysis in sheep erythrocytes by measuring hemoglobin release incubated for 15 mins. It counts as cell-based, Ovis aries, Erythrocyte. The essentials: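 Serially diluted compound mixed directly with 2% sheep erythrocytes in 10 mM Tris pH 7.4, 0.9% NaCl. Buffer served as negative and water as positive control. After 1,500 rpm, 15 min spin, released hemoglobin read at 545 nm. Three experiments, triplicate tubes.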

For data set [4], the system named is Staphylococcus aureus. Nature of the data set: Growth inhibition of methicillin-resistant Staphylococcus aureus ATCC 33591 up to 64 uM incubated for 18 hrs by broth microdilution method. The data set is classed as functional, organism-based. The gist of the method:
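MRSA ATCC 33591 at ~5×10⁵ CFU/mL in MHB with graded compound concentrations vs DMSO; OD600 growth curves over 18 h; three experiments, triplicate wells. MIC by CLSI broth microdilution in CAMHB, 0.5-256 µg/mL, 18 h at 37 °C, lowest concentration with no visible growth.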
Background: Broth dilution looks for growth in wells or tubes with falling amounts of substance.

The target in data set [5] is T1, ATP-dependent Clp protease proteolytic subunit (Staphylococcus aureus (strain NCTC 8325)). Kind of data set: Inhibition of N-terminal His6-sumo-tagged full length Staphylococcus aureus ClpP expressed in Escherichia coli […] assessed as enzyme activity recovery level at 20-fold molar excess pre-incubated for 10 mins before Suc-LY-AMC addition and measured after 1 hr followed by dialysis up to 72 hrs by fluorescence based assay relative to control. The arrangement: scale not given: the % may be the effect or the level left. The gist of the method:
as §1

Data set [6] shares this target. Kind of data set: Inhibition of N-terminal His6-sumo-tagged full length Staphylococcus aureus ClpP expressed in Escherichia coli […] (DE3) assessed as Kinact/Ki ratio […] and measured after 1 hr by fluorescence based assay.
The nature of data set [7]: Cytotoxicity in human HeLa cells assessed as reduction in cell viability incubated for 24 hrs by MTT assay. The data set is classed as cell-based. The essentials: (§2)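 MTT assay. HeLa (3×10^3 cells) or HepG2 (4×10^3 cells) seeded in DMEM and grown 24 h, then given compound for a further 24 h. Absorbance read at 570 nm against DMSO wells. GI50 from dose-response fit; three experiments, triplicate wells.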
On the technique in general: Tetrazolium assays rely on reduction of a dye to a coloured formazan, in cell work by metabolically active cells.

The target in data set [8] is T2, ATP-dependent Clp protease proteolytic subunit (Staphylococcus aureus (strain NCTC 8325), UniProt Q2G036).
T2 sequence (Q2G036 whole entry): T1 sequence (whole entry)
Kind of data set: (§3) Inhibition of N-terminal His6-sumo-tagged full length Staphylococcus aureus ClpP expressed in Escherichia coli […] pre-incubated for 10 mins before Suc-LY-AMC addition and measured after 1 hr by fluorescence based assay. The essentials: (§4)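 SaClpP (1 μM monomer) in 100 mM Hepes pH 7.0, 100 mM NaCl. Preincubated 10 min at RT with inhibitor, two-fold dilutions over 8 steps from 100 μM. Suc-LY-AMC at 200 μM, 380/440 nm recorded for 1 h at 37 °C, slopes normalized to DMSO. For kinact/Ki, inhibitor premixed with substrate and reaction started by enzyme, fitted by least squares. Thrice, triplicate wells.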

Data set [9] concerns the target T1, ATP-dependent Clp protease proteolytic subunit (Staphylococcus aureus (strain NCTC 8325)). The description is as §3. The essentials:
as §4

Data set [10] can be described thus: Cytotoxicity in human HepG2 cells assessed as reduction in cell viability incubated for 24 hrs by MTT assay. The data set is classed as cell-based. The essentials: as §2
Data set [11] deals with T2, ATP-dependent Clp protease proteolytic subunit. Kind of data set: Inhibition of ClpP in methicillin-resistant Staphylococcus aureus ATCC 33591 assessed as reduction in bacteria-induced hemolysis of sheep erythrocytes by measuring hemoglobin release incubated for 15 mins.
Data set [12] relates to Staphylococcus aureus. Kind of data set: Inhibition of Staphylococcus aureus ClpXP expressed in Escherichia coli […] at 1 to 100 uM using FITC-casein substrate in presence of ATP-regenerating system incubated for 50 mins by fluorescence based assay. The gist of the method: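 3.6 μM SaClpP with 3 μM SaClpX in 25 mM Hepes pH 7.5, 20 mM MgCl2, 30 mM KCl, 0.03% Tween 20, 10% glycerol, 2 mM DTT. ATP regeneration: 4 mM ATP, 20 U/mL creatine kinase, 16 mM creatine phosphate. FITC-casein 0.048 mg/mL, 494/521 nm for 50 min; slope 300–1200 s vs DMSO. Thrice, triplicate wells.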

Data set [13] concerns the target Coagulation factor X (Homo sapiens) (UniProt P00742). Kind of data set: Inhibition of human F10a up to 100 uM pre-incubated for 10 mins before Pefachrome Fxa addition and measured after […] based assay.
The nature of data set [14]: Inhibition of Pseudomonas aeruginosa ClpP1 expressed in Escherichia coli […] pre-incubated for 10 mins before Suc-LY- AMC addition and measured after 1 hr by fluorescence based assay relative to control. The gist of the method:
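PaClpP1 (0.5 μM monomer) in 25 mM Tris-Cl pH 7.5, 150 mM NaCl. Preincubated 10 min at RT with inhibitor, two-fold dilutions over 8 steps from 50 μM. Then 50 μM Suc-LY-AMC, 380/440 nm for 1 h at 37 °C, slopes normalized to DMSO. Thrice, triplicate wells.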

A short description of data set [15]: Inhibition of AlgW (unknown origin) up to 100 uM pre-incubated for 10 mins before Abz-T-V-A-W-pNA addition and measured after 1 hr by fluorescence based assay.
Data set [16] is described as follows: Inhibition of human ClpP (57 to 277 residues) expressed in Escherichia coli […] pre-incubated for 10 mins before Ac-WLA-AMC addition and measured after 1 hr by fluorescence based assay relative to control. The gist of the method: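 hClpP (3.5 μM monomer) in 25 mM Tris-HCl pH 8.0, 100 mM KCl. Preincubated 10 min at RT with inhibitor, two-fold dilutions over 8 steps from 100 μM. Then 100 μM Ac-WLA-AMC, 380/440 nm for 1 h at 37 °C, slopes normalized to DMSO. Thrice, triplicate wells.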

Data set [17] deals with 20S proteasome (Homo sapiens) (UniProt P49721+P20618+P28074+P28062+P28065+P28072+P25786+P25787+P25788+P25789+P28066+P60900+O14818+Q8TAA3+P40306+A5LHX3+P49720+P28070+Q99436). Kind of data set: Inhibition of 20S proteasome (unknown origin) pre-incubated before Suc-LLVY-AM addition and measured after 1 hr by fluorescence based assay. The data set is classed as protein-complex assay.

Calls of active or inactive are those of the source. No cut-off for these calls is given here. Where only a bound is given, the exact number is not on record here.

The HC50 is the concentration giving 50% haemolysis. A word on the ΔTm: it is the shift of the melting midpoint relative to a reference. As a reminder, the GI50 is the concentration giving 50% growth inhibition. A word on the IC50: it is the point on the concentration scale where inhibition reaches its midpoint.

Coagulation factor X (Homo sapiens), sequence (P00742 41-179 limits assumed): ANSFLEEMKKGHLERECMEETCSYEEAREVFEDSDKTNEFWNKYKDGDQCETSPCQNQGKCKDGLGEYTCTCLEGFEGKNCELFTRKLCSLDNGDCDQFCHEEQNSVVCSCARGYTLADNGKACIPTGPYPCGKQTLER
Coagulation factor X (Homo sapiens), sequence (P00742 235-488 limits assumed): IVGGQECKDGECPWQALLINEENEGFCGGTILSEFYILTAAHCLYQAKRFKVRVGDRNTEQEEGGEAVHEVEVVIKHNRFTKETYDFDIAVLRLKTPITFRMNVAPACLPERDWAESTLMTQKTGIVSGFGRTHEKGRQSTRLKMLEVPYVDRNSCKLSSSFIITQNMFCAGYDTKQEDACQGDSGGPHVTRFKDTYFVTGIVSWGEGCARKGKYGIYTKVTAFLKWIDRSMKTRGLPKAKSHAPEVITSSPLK

For `COC(=O)c1ccc(OC(=O)CCc2cc(OC)c(OC)c(OC)c2)cc1`, the outcome in data set [1] was inactive. Also, the inhibition result in [2] was “Active”.
On to `CC(C)Cc1ccc(C(C)C(=O)N[C@@H](Cc2c[nH]c3ccccc23)C(=O)N[C@@H](CC(C)C)B(O)O)cc1` (stereo partly specified), for which the HC50 at 0.25 h in [3] is more than 500 µM. The ΔTm in data set [1] was 29.5 to 42.2 °C. The “growth inhibition (GI)” value in data set [4] is “inactive”. Besides, the Activity in data set [5] was found to be 100%. In addition, the Ratio in data set [6] was determined as 8 ×10² /s.M. Also, the GI50 at 24 h was 71.2 µM in data set [7] and 54.8 µM in [10]. This compound showed an IC50 in [8] of 1.9 µM. In addition, the inhibition result in data set [9] was “Dose-dependent effect”. The EC50 in [11] was 2.6 µM.
In data set [3], `CC(C)C[C@H](NC(=O)[C@H](Cc1ccccc1)NC(=O)c1cnccn1)B(O)O` [BORTEZOMIB] registered an HC50 at 0.25 h of more than 500 µM. The ΔTm in data set [1] was 29.5 to 42.2 °C. For the same compound, the Activity in [5] stood at 100%. Further, the Ratio in data set [6] turned out to be 2.2 ×10² /s.M. Also, the 50% growth inhibitory concentration (GI50) at 24 h in data set [7] stood at 168 µM; in data set [10], 101 µM. This compound also yielded an IC50 in [8] of 5.3 µM. The inhibition result in data set [9] is “Dose-dependent effect”. In addition, in [12], the inhibition result is “inactive”. For the same compound, the EC50 in data set [11] is 23.5 µM.
`CC(C)Cc1ccc(C(C)C(=O)N[C@@H](Cc2ccc(O)cc2)C(=O)N[C@@H](CC(C)C)B(O)O)cc1` (stereo partly specified) returned an HC50 at 0.25 h in [3] of more than 500 µM. In addition, the inhibition entry in [13] and in [15] was “inactive” each time. Also, the shift in melting temperature (ΔTm) in [1] fell in the range of 29.5 to 42.2 °C. Further, the Activity in data set [5] stood at 100%. The Ratio in data set [6] amounted to 7.2 ×10² /s.M. For the same compound, the IC50 in [14] was 3 to 25 µM; in data set [8], 1.4 µM; in data set [16], 3 to 25 µM. For the same compound, the results for the GI50 at 24 h in [7] and in data set [10] were 83 µM and 117 µM, respectively. In addition, the inhibition entry in [9] is “Dose-dependent effect”. In addition, in data set [11], the EC50 stood at 9.6 µM. Also, the inhibition entry in data set [17] is “Active”.
`COc1ccc(C(=O)N[C@@H](Cc2ccccc2)C(=O)N[C@@H](CC(C)C)B(O)O)cc1` registered an HC50 at 0.25 h in [3] of more than 500 µM. Moreover, the inhibition entry in data set [13] and in data set [15] was “inactive” throughout. In addition, the shift in melting temperature (ΔTm) in [1] lay within 29.5 to 42.2 °C. For the same compound, in data set [5], the Activity came out at 100%. In data set [6], the Ratio amounted to 6.7 ×10² /s.M. Also, the IC50 in [14] is 3 to 25 µM; in data set [8], 1.9 µM; in data set [16], 3 to 25 µM. In addition, the GI50 at 24 h in [7] is 196 µM; in data set [10] it was more than 200 µM. In [9], the inhibition result is “Dose-dependent effect”. Besides, the EC50 in data set [11] worked out at 3.3 µM. Moreover, the inhibition entry in data set [17] is “Active”.
Turning to `CC(C)C[C@H](NC(=O)CNC(=O)c1cc(Cl)ccc1Cl)B(O)O` [IXAZOMIB], in [3], the HC50 at 0.25 h was 408 µM. For the same compound, the Ratio in data set [6] came out at 2.4 ×10² /s.M. The results for the GI50 at 24 h in [7] and in [10] were 182 µM and more than 200 µM, respectively. This compound also gave an IC50 in data set [8] of 5.3 to 5.7 µM. Further, the inhibition entry in data set [9] is “Dose-dependent effect”. Further, in [11], the EC50 was 3.6 µM.
For the compound `COc1ccc(C(=O)N[C@@H](Cc2ccccc2)C(=O)N[C@@H](CC(C)C)B(O)O)c(C)c1`, the 50% haemolytic concentration (HC50) at 0.25 h in data set [3] was more than 500 µM. Further, in data set [1], the ΔTm is 29.5 to 42.2 °C. In addition, the Activity in [5] came out at 100%. Further, in [6], the Ratio is 9.1 ×10² /s.M. The GI50 at 24 h in data set [7] and in data set [10] was more than 200 µM each time. Moreover, in [8], inhibition was half-maximal at 1.5 µM (IC50). The inhibition entry in data set [9] is “Dose-dependent effect”. The EC50 in data set [11] was determined as 14.8 µM.

Source of the values: ChEMBL document CHEMBL4402562, “Discovery of Novel Peptidomimetic Boronate ClpP Inhibitors with Noncanonical Enzyme Mechanism as Potent Virulence Blockers in Vitro and in Vivo” (J Med Chem, 2020).
